From ChEMBL document CHEMBL1649230, “Aryl rhodanines specifically inhibit staphylococcal and enterococcal biofilm formation” (Antimicrob Agents Chemother, 2009)

Assays:
Assay type in all cases: functional
Staphylococcus aureus [1] = test: Antimicrobial activity against hospital acquired methicillin-resistant Staphylococcus aureus isolate 1094 assessed as inhibition of bacterial biofilm after 18 hrs by broth microdilution method
How it was run: (§1)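 Biofilm MBIC on tissue culture-treated polystyrene 96-well plates. Twofold dilutions, 0.2 to 100 μM final, with 2% DMSO final. Inoculum was an overnight culture diluted 1:100 (~5 × 10^6 cells/well) in 0.5× TSB plus 1% glucose, grown 18 h at 37°C. Wells washed, heat-fixed 60°C 60 min, stained with 0.06% crystal violet, OD600 read. MBIC is the lowest concentration giving ≥80% inhibition versus untreated; geometric mean of ≥3 experiments.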

[2] = test system: Staphylococcus epidermidis; test: Antimicrobial activity against coagulase-negative Staphylococcus epidermidis isolate WTBF-41 assessed as inhibition of bacterial biofilm after 18 hrs by broth microdilution method; how it was run: as §1
Staphylococcus aureus [3] = test: Antimicrobial activity against community acquired methicillin-resistant Staphylococcus aureus isolate 22733 assessed as inhibition of bacterial biofilm after 18 hrs by broth microdilution method; how it was run: as §1
Escherichia coli = test: Antimicrobial activity against Escherichia coli ATCC 25922 assessed as inhibition of bacterial biofilm after 18 hrs by broth microdilution method
How it was run: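 Polystyrene plates with breathable lids in 1× TSB (0.25% glucose), 37°C for 18 h. Biofilms form at the air-liquid interface. Stained with crystal violet, dye eluted with 30% acetic acid, OD read. Compound 2-fold series, final 0.2–100 μM in 2% DMSO. MBIC taken at ≥80% inhibition versus untreated. Geometric mean of ≥3 experiments.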

Staphylococcus aureus [4] = test: Antimicrobial activity against Staphylococcus aureus ATCC 35556 assessed as inhibition of bacterial biofilm formation after 18 hrs by broth microdilution method in presence of 5 ug/ml fibronectin
How it was run: (§2)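 Polystyrene 96-well wells precoated with 100 μl fibronectin or fibrinogen (0–20 μg protein/ml) for 24 h at 4°C. Wells then washed with sterile water. The standard MBIC biofilm assay followed: 0.5× TSB with 1% glucose, 2% DMSO, 18 h at 37°C, crystal violet read at OD600.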

Staphylococcus aureus [5] = test: Antimicrobial activity against Staphylococcus aureus ATCC 35556 assessed as inhibition of bacterial biofilm formation after 18 hrs by broth microdilution method in presence of 1 ug/ml fibronectin; how it was run: as §2
Staphylococcus aureus [6] = test: Antimicrobial activity against community acquired community-acquired Staphylococcus aureus MW2 assessed as inhibition of bacterial biofilm after 18 hrs by broth microdilution method; how it was run: as §1
[7] = test system: Staphylococcus epidermidis; test: Antimicrobial activity against Staphylococcus epidermidis ATCC 35984 assessed as inhibition of bacterial biofilm after 18 hrs by broth microdilution method
How it was run: (§3)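 Static biofilm in tissue culture-treated polystyrene 96-well plates in 0.5× TSB with 1% glucose. Overnight culture diluted 1:100 gives about 5 × 10^6 cells/well. Compound 2-fold series, final 0.2–100 μM, 2% DMSO. Incubated 18 h at 37°C. Washed, heat-fixed 60°C for 60 min, stained with 0.06% crystal violet, read at OD600. MBIC is the lowest concentration giving ≥80% inhibition versus untreated. Geometric mean of ≥3 independent experiments.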

[8] = test system: Staphylococcus epidermidis; test: Antimicrobial activity against coagulase-negative Staphylococcus epidermidis isolate WTBF-47 assessed as inhibition of bacterial biofilm after 18 hrs by broth microdilution method; how it was run: as §3
Staphylococcus aureus [9] = test: Antimicrobial activity against Staphylococcus aureus ATCC 35556 assessed as inhibition of bacterial biofilm formation after 18 hrs by broth microdilution method in presence of 5 ug/ml fibrinogen; how it was run: as §2
Staphylococcus aureus [10] = test: Antimicrobial activity against Staphylococcus aureus ATCC 35556 assessed as inhibition of bacterial biofilm formation after 18 hrs by broth microdilution method in presence of 2 ug/ml fibrinogen; how it was run: as §2
Staphylococcus aureus [11] = test: Antimicrobial activity against Staphylococcus aureus ATCC 35556 assessed as inhibition of bacterial biofilm formation after 18 hrs by broth microdilution method in presence of 20 ug/ml fibrinogen; how it was run: as §2
[12] = test system: Staphylococcus epidermidis; test: Antimicrobial activity against Staphylococcus epidermidis 1457 assessed as inhibition of bacterial biofilm after 18 hrs by broth microdilution method; how it was run: as §3
[13] = test system: Staphylococcus epidermidis; test: Antimicrobial activity against Staphylococcus epidermidis 1457 on medical grade silicone disk assessed as inhibition of bacterial biofilm after 18 hrs by broth microdilution method
Staphylococcus aureus [14] = test: Antimicrobial activity against Staphylococcus aureus ATCC 35556 assessed as inhibition of bacterial biofilm formation after 18 hrs by broth microdilution method in presence of 2 ug/ml fibronectin; how it was run: as §2
Staphylococcus aureus [15] = test: Antimicrobial activity against community acquired Staphylococcus aureus NCTC 8325 assessed as inhibition of bacterial biofilm after 18 hrs by broth microdilution method; how it was run: as §3
Staphylococcus aureus [16] = test: Antimicrobial activity against methicillin-susceptible Staphylococcus aureus on medical grade silicone disk assessed as inhibition of bacterial biofilm after 18 hrs by broth microdilution method
How it was run: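 S. aureus ATCC 35556 biofilms were grown on autoclaved medical-grade silicone disks fixed in 24-well plates. The inoculum was a 1:100 dilution of an overnight culture in 0.5× TSB with 1% glucose, with compound at 0× to 8× MBIC and 2% DMSO final, in at least three wells. Plates were held about 18 h at 37°C, water-washed, heat-fixed at 60°C for 60 min, and stained with 0.06% CV. CV was eluted in 30% acetic acid and read at OD600, averaging three disks; runs were repeated ≥3 times.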

Staphylococcus aureus [17] = test: Antimicrobial activity against Staphylococcus aureus ATCC 35556 assessed as inhibition of bacterial biofilm formation after 18 hrs by broth microdilution method in presence of 20 ug/ml fibronectin; how it was run: as §2
Enterococcus gallinarum [18] = test: Antimicrobial activity against vancomycin-resistant Enterococcus gallinarum isolate 2392 on medical grade silicone disk assessed as inhibition of bacterial biofilm after 18 hrs by broth microdilution method
How it was run: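 Medical-grade silicone disks glued to 24-well plate bottoms. Compound added to a 1:100 overnight-culture inoculum (0.5× TSB, 1% glucose) at 2% DMSO final; ≥3 wells each, ~18 h at 37°C. Washed with water, heat-fixed 60°C 60 min, stained with 0.06% crystal violet, eluted with 30% acetic acid, OD600 read. Repeated ≥3 times.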

[19] = test system: Staphylococcus epidermidis; test: Antimicrobial activity against Staphylococcus epidermidis O-47 assessed as inhibition of bacterial biofilm after 18 hrs by broth microdilution method; how it was run: as §3
Staphylococcus aureus [20] = test: Antimicrobial activity against hospital acquired methicillin-resistant Staphylococcus aureus isolate 47263 assessed as inhibition of bacterial biofilm after 18 hrs by broth microdilution method; how it was run: as §1
Enterococcus faecalis = test: Antimicrobial activity against vancomycin-resistant Enterococcus faecalis ATCC 51299 assessed as inhibition of bacterial biofilm after 18 hrs by broth microdilution method; how it was run: as §1
Staphylococcus aureus [21] = test: Antimicrobial activity against hospital acquired methicillin-resistant Staphylococcus aureus isolate 58336 assessed as inhibition of bacterial biofilm after 18 hrs by broth microdilution method; how it was run: as §1
Enterococcus gallinarum [22] = test: Antimicrobial activity against vancomycin-resistant Enterococcus gallinarum isolate 2392 assessed as inhibition of bacterial biofilm after 18 hrs by broth microdilution method; how it was run: as §1
Enterococcus faecium = test: Antimicrobial activity against vancomycin-resistant Enterococcus faecium isolate 1401 assessed as inhibition of bacterial biofilm after 18 hrs by broth microdilution method; how it was run: as §1
Staphylococcus aureus [23] = test: Antimicrobial activity against community acquired methicillin-resistant Staphylococcus aureus isolate 44081 assessed as inhibition of bacterial biofilm after 18 hrs by broth microdilution method; how it was run: as §1
Staphylococcus aureus [24] = test: Antimicrobial activity against community acquired methicillin-resistant Staphylococcus aureus isolate 38230 assessed as inhibition of bacterial biofilm after 18 hrs by broth microdilution method; how it was run: as §1

Structure (SMILES)	MBIC (Staphylococcus aureus [1])	MBIC [2]	MBIC (Staphylococcus aureus [3])	MBIC (Escherichia coli)	MBIC (Staphylococcus aureus [4])	MBIC (Staphylococcus aureus [5])	MBIC (Staphylococcus aureus [6])	MBIC [7]	MBIC [8]	MBIC (Staphylococcus aureus [9])	MBIC (Staphylococcus aureus [10])	MBIC (Staphylococcus aureus [11])	MBIC [12]	MBIC90 [13]	MBIC (Staphylococcus aureus [14])	MBIC (Staphylococcus aureus [15])	MBIC90 (Staphylococcus aureus [16])	MBIC (Staphylococcus aureus [17])	MBIC [19]	MBIC (Enterococcus faecium)	also measured
CCOc1cc(/C=C2\SC(=S)N(c3cccc(F)c3)C2=O)ccc1O	100 µM	17.7 µM	70.7 µM	>=100 uM	6.25 µM	6.25 µM	31.5 µM	25 µM	42 µM	6.25 µM	6.25 µM	6.25 µM	50 µM	59.5 µM	6.25 µM	25 µM	70.7 µM	6.25 µM	100 µM	>=100 uM	MBIC90 (Enterococcus gallinarum [18]): >=100 uM; MBIC (Staphylococcus aureus [20]): 8.8 µM; MBIC (Enterococcus faecalis): 25 µM; MBIC (Staphylococcus aureus [21]): 10.5 µM; MBIC (Enterococcus gallinarum [22]): 50 µM
CCOc1cc(/C=C2\SC(=S)N(c3ccc(F)cc3)C2=O)ccc1O	100 µM	14.9 µM	50 µM	>=100 uM	3.125 µM	3.125 µM	42 µM	17.7 µM	29.7 µM	3.125 µM	3.125 µM	6.25 µM	42 µM	42 µM	3.125 µM	25 µM	79.4 µM	6.25 µM	50 µM	100 µM	MBIC (Staphylococcus aureus [23]): 79.4 µM; MBIC (Staphylococcus aureus [24]): 50 µM; MBIC90 (Enterococcus gallinarum [18]): >=100 uM; MBIC (Staphylococcus aureus [20]): 8.8 µM; MBIC (Enterococcus faecalis): 12.5 µM; MBIC (Staphylococcus aureus [21]): 10.5 µM; MBIC (Enterococcus gallinarum [22]): 84.1 µM
CCOc1cc(/C=C2\SC(=S)N(c3cccnc3)C2=O)ccc1O	25 µM	17.7 µM		>=100 uM	12.5 µM	12.5 µM	21 µM	12.5 µM	12.5 µM	12.5 µM	12.5 µM	12.5 µM	12.5 µM	35.4 µM	12.5 µM	12.5 µM	25 µM	12.5 µM	59.5 µM	19.8 µM	MBIC (Staphylococcus aureus [23]): 25 µM; MBIC (Staphylococcus aureus [24]): 19.8 µM; MBIC (Enterococcus faecalis): 8.8 µM; MBIC (Staphylococcus aureus [21]): 14.9 µM
C=CCOc1cc(/C=C2\SC(=S)N(c3ccc(F)cc3)C2=O)ccc1O	100 µM	17.7 µM	100 µM	>=100 uM	3.125 µM	3.125 µM	25 µM	17.7 µM	29.7 µM	3.125 µM	3.125 µM	3.125 µM	29.7 µM	59.5 µM	3.125 µM	14.9 µM	100 µM	3.125 µM	59.5 µM	79.4 µM	MBIC (Staphylococcus aureus [23]): 39.7 µM; MBIC (Staphylococcus aureus [24]): 35.4 µM; MBIC90 (Enterococcus gallinarum [18]): 100 µM; MBIC (Staphylococcus aureus [20]): 8.8 µM; MBIC (Enterococcus gallinarum [22]): >=100 uM
